assay: Toxicity liver stage against HepG2, at 10uM; assay type: cell-based; design: test concentration 10 uM, cell line HepG2-A16-CD81EGFP; conditions: human, HepG2-A16-CD81EGFP cells; read-out: INHIBITION
How it was run: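 Uninfected HepG2-A16-CD81EGFP cells, 3 × 10^3 per well, 1536-well, plated on prespotted compound at 10 μM final, parasite-free screening media added to match infected plates; puromycin 10 μM positive, DMSO 0.5% negative; run in parallel with 48 h PbLuc assay at 37 °C, 5% CO2; viability by CellTiter-Glo luminescence, normalized to controls.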

Compound	cytotoxicity at 10 µM
c1ccc(-c2noc([C@@H]3Cc4nc[nH]c4CN3)n2)cc1	-4.26%
CC(C)CCNC(=O)c1csc(NC2CC2)n1	-0.243%
COc1cccc2c1ccn2CCNC(=O)CC(C)C	4.38%
O=C(CC1CCCC1)NCCS(=O)(=O)N1CCN(c2ncccn2)CC1	-1%
O=C(COc1ccc(-n2cccn2)nn1)N1CCCC1	1.43%
Cc1nsc(C(=O)NCCc2ccccc2)n1	4.28%
O=C(CCO)N1C[C@H]2CN(c3ccccc3)C(=O)[C@H]2C1	1.35%
O=C(c1ccccn1)N1CCc2ncnc(N3CCOCC3)c2CC1	0.661%
CCOCC(=O)N1CCCn2c(CN3CCOCC3)nnc2C1	-132%
Cn1nc(C#N)c2c1CN(C(=O)c1ccco1)CCC2	-133%
Cc1ccc(Cl)cc1NC(=O)Cn1cc(C(=O)O)ccc1=O	-1.45%
O=C1CCCN1Cc1noc(-c2ccc(Cl)cc2)n1	5.56%
CC(C)c1nn(CC(=O)N2CCCCC2)c(=O)c2c1cnn2C(C)(C)C	-13.2%
O=C(c1cn(-c2cc(N3CCSCC3)ncn2)cn1)N1CCSCC1	-17.3%
COc1cccc(-c2cc(C(=O)NCCCn3nc(C)cc3C)[nH]n2)c1	-5.86%
CCOC(=O)Cc1n[nH]c(-c2cncc(Br)c2)n1	3.24%
O=C(c1ccc(-c2ccc(O)nc2)s1)N1CCCCC1	3.35%
COC(C)C(=O)N(CC(N)=O)Cc1cccc(Oc2ccccc2)c1 (configuration not stated)	1.46%
N#Cc1cnc2cc(F)cc(F)c2c1NC1CCN(CC(N)=O)CC1	0%
CC(c1nc(-c2ccccc2)no1)N1CC(n2cccn2)C1 (configuration not stated)	1.62%
CNC(=O)CN1CCC(CN(C)CCSc2ccccc2)CC1	-0.488%
c1nc2onc(C3CC3)c2cc1-c1nnc(C2CC2)o1	8.03%
Cn1ccnc1CN1CCCC1CCc1ccccc1 (configuration not stated)	13.8%

Compound	cytotoxicity at 10 µM
CC(CNC(=O)c1ccco1)N1CCc2sccc2C1 (configuration not stated)	0.107%
O=C(NCC1(O)CCSCC1)c1nccc2ccccc12	4.59%
CCCN(Cc1ccccc1O)S(=O)(=O)C(C)CC (configuration not stated)	9.02%
CCc1ccc(S(=O)(=O)Nc2ccn(CC(=O)OC)n2)cc1	7.22%
CCc1nnsc1C(=O)NCc1c(C)nn(CCOC)c1C	-8.8%
O=C(CS(=O)(=O)c1ncccc1Cl)NC1CCCc2ccccc21 (configuration not stated)	-7.69%
CCCOCC(=O)Nc1ncc(I)cc1C	1.46%
Cc1cccc(C(=O)NCC(O)c2ccc(F)cc2F)c1 (configuration not stated)	6.27%
CS(=O)(=O)NC1CCN(C(=O)c2ccc(Br)cc2)C1 (configuration not stated)	4.94%
CC(C)c1cc(C(=O)NCc2nc(-c3ccc(F)cc3)n[nH]2)n[nH]1	-1.75%
Cc1ccc(Nc2c(C#N)c(=O)n(C)c(=O)n2C)cc1F	-4.99%
O=C(c1cccnc1-n1cncn1)N1CCN(c2ccccc2)CC1	4.06%
Cc1cc(NC(=O)NCC(c2ccsc2)N(C)C)n(C)n1 (configuration not stated)	-5.33%
Cc1ccc(S(=O)(=O)NC2CCC(=O)NC2)cc1Br (configuration not stated)	-2.38%
Cc1c(C(=O)NCCN2C(=O)CCC2=O)sc2ccc(F)cc12	2.11%
CCC(=O)Nc1ccc(C(C)NC(=O)COC)cc1 (configuration not stated)	-145%
COCCOCC(=O)Nc1ccc(C)cc1Cl	1.85%
CC(C)NC(=O)c1nnn(-c2ccccc2)c1C1CC1	2.2%
CC(C)N(CCC#N)C(=O)c1cnc(-c2ccc3c(c2)OCO3)s1	0.247%
Cc1cc(N(C)C)nc(N2CCN(C(C)c3nc(C)no3)CC2)n1 (configuration not stated)	2.33%
COc1cc(C)nc(N2CCN(C(C)c3nc(C)no3)CC2)n1 (configuration not stated)	3.55%
Cc1cc(CNc2ccc3nc(C4CC4)sc3c2)no1	0.981%
O=c1[nH]nc(CNc2cncc(Br)c2)[nH]1	-1.23%

Compound	cytotoxicity at 10 µM
N#Cc1cnc(NCCCN2C(=O)COc3ccccc32)c(Cl)c1	-3.64%
CC1CCC(NS(=O)(=O)CC(=O)Nc2ccc(N3CCCC3)cn2)CC1 (configuration not stated)	1.54%
CN(CCCc1cc(-c2ccc(F)cc2)n(C)n1)CC(N)=O	-8.71%
CS(=O)(=O)CCOCCNc1ccc2ccc(F)cc2n1	3.55%
O=C(COc1cccc2c1CCC2=O)NCCSc1ccccc1	-1.22%
O=C(N[C@H]1CN2CCC1CC2)c1cc(Cn2cnc3ccccc32)[nH]n1	-4.26%
O=C1NCCCc2[nH]c(-c3nc(C4CCCCC4)no3)nc21	-0.627%
Cn1ccc2c(-c3cc(N4CCCCC4)ncn3)ccnc21	-3.46%
COCCCN1CCCC2(CCN(S(=O)(=O)c3cccnc3)C2)C1=O (configuration not stated)	8.21%
O=C(C1CC1)N1CCc2[nH]cnc2C12CCN(C1CCOCC1)CC2	-1.16%
Cc1nccc(N2C[C@H](NC(=O)CNS(C)(=O)=O)[C@@H](C3CC3)C2)n1	-13.8%
CCC(NC(=O)c1cnc(N(C)C)nc1C)c1ccncc1 (configuration not stated)	-2.9%
Nc1nc(CCNc2ncnc3c2CCN(C(=O)C2CC2)C3)cs1	-6.68%
Cc1c(-c2nnc(SCC(=O)O)n2C(C)c2ccccc2)cnn1C (configuration not stated)	-5.43%
COc1ccccc1OCc1cc(C(=O)N2CCC(NC(C)=O)C2)n[nH]1 (configuration not stated)	-4.26%
COc1ccc(-c2ccc(C(=O)N3CCOCC3CC(N)=O)o2)cc1 (configuration not stated)	3.16%
CCCc1nc(C)cc(N2CCC3(CCC(=O)N(CCO)C3)CC2)n1	-6.71%
O=C(CN1CCCC1c1nc(-c2ccccn2)no1)N1CCOCC1 (configuration not stated)	6.08%
COCc1ccc(C(=O)N2CCc3c(ncnc3N3CCOCC3)C2)o1	-2.17%
CCc1nn(C)c(Cl)c1CN1CCC2(C1)CN(C)C(=O)O2 (configuration not stated)	1.95%
CSc1ccc(-c2nc(CN3CCC(CN)C3)c(C)o2)cc1 (configuration not stated)	-2.65%
CCN(Cc1cccc(C(=O)Nc2ncc(C)s2)c1)[C@H]1COC[C@@H]1O	-2.61%
Cc1nc(C(C)C)sc1C(=O)NCCSc1nccn1C	-1.7%

Compound	cytotoxicity at 10 µM
CCC(CO)N(Cc1ccsc1)Cc1ccccc1C(=O)O (configuration not stated)	-14.4%
O=c1c2cccc(F)c2ncn1CCN1CCNCC1	-0.812%
O=C(c1cncc(N2CCC3(CCCNC3)C2)n1)N1CCCC1 (configuration not stated)	-4.15%
Cc1nc(NCC23CCCN2CCC3)cc(C2CCCNC2)n1 (configuration not stated)	7.54%
CCCc1nnc(NC2CCN(C3CCSCC3)CC2)o1	-1.38%
COc1cccnc1-c1ccc(F)c2c1OC(CN)C2 (configuration not stated)	1.74%
COc1ncccc1-c1nc(-c2ccccn2)nn1C1CCN(C)CC1	-4.52%
Cc1c(CNC(=O)c2cn(CCC3CCCCN3)nn2)cnn1C (configuration not stated)	-3.44%
Cc1cc(N2CCCC(O)(CN(C)C)CC2)nc(-c2ccccc2)n1 (configuration not stated)	-9.41%
CCN1CCc2[nH]cnc2C12CCN(c1ccc(Cl)cn1)CC2	6%
CCSCCC(=O)NCc1cc2n(n1)CCN(C(=O)N(C)C)C2	-5.38%
COc1ccccc1Oc1ncccc1CNC(=O)[C@@H](N)CCO	-17.5%
Cc1nc(C(C)NC(=O)COc2ccc(F)cc2)n[nH]1 (configuration not stated)	6.39%
NC(=O)Cn1cc(NC(=O)N2CCN(c3ccccc3)CC2)cn1	-8.45%
O=C(Cn1nc(-c2ccc(F)cc2)oc1=O)NCc1ccccc1F	-9.04%
CCN1CCOC(CNCc2csc(C)n2)C1 (configuration not stated)	-5.13%
c1cnn(CC2CN(CC3CCCCC3)CCO2)c1 (configuration not stated)	-7.85%
CC(C)Oc1ccc(C(=O)N2CCC(Nc3cccnn3)CC2)cn1	-31%
NC(=O)Cn1cc(NC(=O)NCCN2CCc3ccccc3C2)cn1	-9.52%
CNc1cc2c(nn1)CCN(C(=O)c1cc(C)no1)C2	-15.8%
O=C(Cc1ccc2c(c1)CCC2)N1CCCC(n2cccn2)C1 (configuration not stated)	-7.81%
Cc1ccc(C(=O)N2CCc3c(CNc4ncccn4)cncc3C2)o1	9.21%
Cc1ncnc2c1CCN(Cc1ccccn1)CC2	-10.4%

Compound	cytotoxicity at 10 µM
Cc1cccc(C(=O)N2C[C@@H]3COC[C@@H](CC(=O)N4CCCC4)[C@@H]3C2)n1	-120%
c1cncc(OC[C@@]23CCO[C@@H]2CCN(Cc2cccs2)C3)c1	14.6%
COCc1cnc2n1CCN(C1CCCC1)C2C (configuration not stated)	9.13%
CN(C)[C@@H]1CN(C(=O)c2ccc(C#N)cc2)[C@@H]2CCCO[C@H]12	-146%
Cc1cccc(NC(=O)C2CCc3ccccc3N2)c1 (configuration not stated)	-5.92%
CO[C@@H]1CCN(Cc2cccc(C)n2)[C@@H]2CN(Cc3ccncc3)C[C@@H]21	0.951%
CCn1ncc2c1C(COC)CN(Cc1cccnc1)C2 (configuration not stated)	0.588%
O=C(c1cnccn1)N1CCCC2(CCN(Cc3ccsc3)CC2)C1	1.55%
O=C(c1cccc(F)c1)N1C[C@H]2CN(Cc3ccccn3)C[C@H]2C1	-1.92%
Cc1ccc2c(n1)N(CCn1cccn1)CCN(S(C)(=O)=O)C2	13.5%
O=C(c1ccc[nH]1)N1CC[C@@H](OCC2CC2)[C@@H]1Cc1cccnc1	0.878%
CN1CC[C@H]2OCC[C@@]2(C(=O)NCCc2ccccn2)C1	1.82%
COCCN1CCC2(CC1)CCN(Cc1ccccn1)CC2	-3.54%
CC[C@@H]1N(Cc2ccc(F)cc2)CCC[C@]12CCC(=O)N2CCOC	11.5%
Cc1ccc(C(=O)N2C[C@@H]3CCN(C(C)C)C[C@@H]3C2)cn1	-6.54%
CN(C)CCn1c2c(ccc1=O)CCN(C(=O)c1ccoc1)CC2	6.2%
COc1ccc(-n2cc3[nH]c(=O)n(Cc4cccc(F)c4)n3c2=O)cc1	14.8%
CN1[C@@H]2CC[C@H]1CN(C(=O)c1nnc3n1CCCCC3)CC2	-5.43%
Cc1ccc(C)c(CN2C[C@@H]3CC[C@H]2CN(C(=O)c2cccnc2)C3)c1	3.41%
CSc1nc(N)cc(N2C[C@H]3CC[C@@H](C2)N(CC2CC2)C3=O)n1	0.291%

Reference: ChEMBL document CHEMBL4513216, “Probing the Open Global Health Chemical Diversity Library for Multistage-Active Starting Points for Next-Generation Antimalarials” (ACS Infect Dis, 2020)
